Ends that are not written are not given here.
Molecular target: recombinant Cdk5/p25 complex (Homo sapiens, UniProt Q00535+Q15078)
Experiment: IP-linked Cdk5 kinase assay, recombinant Cdk5/p25, histone H1
Format: biochemical
Settings: recombinant Cdk5/p25, overnight incubation, vs solvent control
In short: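 Recombinant Cdk5/p25 complex incubated overnight with test peptide or solvent control, then immunoprecipitated with anti-Cdk5 antibody overnight at 4 °C. The immunocomplex was used for a kinase reaction with histone H1 as substrate and ³²P label, resolved on 12% SDS-PAGE, dried, and exposed to film for several hours. ³²P-histone H1 band intensity was quantified, with Coomassie staining as loading check. Six replicates from two independent experiments.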

recombinant Cdk5/p25 complex, sequence (Q00535 whole entry): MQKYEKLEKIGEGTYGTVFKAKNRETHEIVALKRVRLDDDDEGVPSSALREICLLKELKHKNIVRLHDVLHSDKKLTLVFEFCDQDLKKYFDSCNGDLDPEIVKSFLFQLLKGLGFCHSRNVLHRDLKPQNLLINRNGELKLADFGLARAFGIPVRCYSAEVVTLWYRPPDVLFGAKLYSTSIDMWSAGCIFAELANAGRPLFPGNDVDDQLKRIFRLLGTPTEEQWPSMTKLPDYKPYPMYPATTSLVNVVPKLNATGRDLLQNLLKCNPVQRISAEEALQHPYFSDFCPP
recombinant Cdk5/p25 complex, sequence (Q15078 99-307 limits assumed): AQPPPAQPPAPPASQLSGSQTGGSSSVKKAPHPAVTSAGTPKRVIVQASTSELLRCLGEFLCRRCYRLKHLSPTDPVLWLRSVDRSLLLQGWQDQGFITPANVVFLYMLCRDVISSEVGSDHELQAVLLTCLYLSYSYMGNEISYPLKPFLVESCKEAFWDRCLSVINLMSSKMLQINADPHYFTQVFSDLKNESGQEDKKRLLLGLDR

ARAFGIPVRCYS [Cdk5i]
reduction of histone H1 phosphorylation by Cdk5/p25: ~ 22%
